Reference: ChEMBL document CHEMBL1125306, “5,10-Methylenetetrahydro-5-deazafolic acid and analogues: synthesis and biological activities” (J Med Chem, 1992)

Assays:
Manca [1] = assay: Compound was evaluated for the inhibition of Manca human lymphoma cell growth; format: functional, cell-based
Summary of the method: (§1)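 Manca human lymphoma cells grown in RPMI medium with 10% fetal calf serum. Growth was estimated by tetrazolium reduction.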

Thymidylate synthase [2] = molecular target: T1, Thymidylate synthase (Lactobacillus casei, UniProt P00469); assay: Compound was evaluated for the inhibition of Lactobacillus casei thymidylate synthase; parameters: species or system Lacticaseibacillus casei
T1 sequence (P00469 whole entry): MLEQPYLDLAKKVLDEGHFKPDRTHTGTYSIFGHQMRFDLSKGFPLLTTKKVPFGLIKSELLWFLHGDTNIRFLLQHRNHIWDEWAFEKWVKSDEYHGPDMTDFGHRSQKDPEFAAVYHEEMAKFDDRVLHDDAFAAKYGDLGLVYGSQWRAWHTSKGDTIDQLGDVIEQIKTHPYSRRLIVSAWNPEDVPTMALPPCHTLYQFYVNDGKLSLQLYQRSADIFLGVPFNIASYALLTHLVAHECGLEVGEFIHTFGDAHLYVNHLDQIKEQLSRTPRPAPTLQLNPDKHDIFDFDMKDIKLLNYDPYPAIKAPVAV

Dihydrofolate reductase [3] = molecular target: T2, Dihydrofolate reductase (Homo sapiens, UniProt P00374); assay: Compound was evaluated for the inhibition of recombinant human Dihydrofolate reductase (DHFR); no inhibition
T2 sequence (P00374 whole entry): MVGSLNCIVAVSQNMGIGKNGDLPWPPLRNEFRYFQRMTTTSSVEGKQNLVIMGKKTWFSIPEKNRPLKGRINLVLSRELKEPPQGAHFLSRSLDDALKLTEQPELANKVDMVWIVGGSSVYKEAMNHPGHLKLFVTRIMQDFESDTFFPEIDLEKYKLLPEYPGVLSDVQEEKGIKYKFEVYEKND

[4] = molecular target: GAR formyltransferase (Lactobacillus casei); assay: Compound was evaluated for the inhibition of Glycinamide ribonucleotide formyl transferase (GAR) with formyl (6R) tetrahydrofolate as substrate
[5] = molecular target: T3, Dihydrofolate reductase (Homo sapiens) (UniProt P00374); assay: Percent inhibition against human DHFR; settings: concentration not given here
T3 sequence (whole entry): T2 sequence (P00374 whole entry)

Thymidylate synthase [6] = molecular target: Thymidylate synthase (Homo sapiens, UniProt P04818); assay: Compound was evaluated for the inhibition of recombinant human thymidylate synthase
Manca [7] = assay: Compound was evaluated for the inhibition of Manca human lymphoma cell growth; no inhibition; format: functional, cell-based; summary of the method: as §1
Dihydrofolate reductase [8] = molecular target: Dihydrofolate reductase (Lactobacillus casei, UniProt P00381); assay: Compound was evaluated for the inhibition of Lactobacillus casei DHFR; parameters: species or system Lacticaseibacillus casei
Dihydrofolate reductase [9] = molecular target: T2, Dihydrofolate reductase; assay: Compound was evaluated for the inhibition of recombinant human Dihydrofolate reductase (DHFR)

Thymidylate synthase (Homo sapiens, UniProt P04818), sequence (P04818 whole entry): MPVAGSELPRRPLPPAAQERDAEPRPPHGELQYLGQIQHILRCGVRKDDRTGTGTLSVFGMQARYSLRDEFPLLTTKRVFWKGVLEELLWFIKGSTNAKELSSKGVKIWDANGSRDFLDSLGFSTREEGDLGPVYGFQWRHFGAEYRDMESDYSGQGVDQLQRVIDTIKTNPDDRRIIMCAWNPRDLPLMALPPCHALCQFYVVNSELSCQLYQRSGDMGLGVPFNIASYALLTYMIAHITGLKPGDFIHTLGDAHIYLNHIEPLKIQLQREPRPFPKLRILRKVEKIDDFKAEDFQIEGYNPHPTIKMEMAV
Dihydrofolate reductase (Lactobacillus casei, UniProt P00381), sequence (P00381 whole entry): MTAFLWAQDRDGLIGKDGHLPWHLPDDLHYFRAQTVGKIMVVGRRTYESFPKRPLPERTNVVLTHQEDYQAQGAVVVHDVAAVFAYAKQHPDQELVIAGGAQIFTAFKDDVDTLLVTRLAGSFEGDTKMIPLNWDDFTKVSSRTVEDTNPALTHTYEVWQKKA

SMILES	IC50 (Manca [1])	IC50 (Thymidylate synthase [2])	IC50 (Dihydrofolate reductase [3])	IC50 [4]	inhibition [5]	IC50 (Thymidylate synthase [6])	IC50 (Manca [7])	IC50 (Dihydrofolate reductase [8])	IC50 (Dihydrofolate reductase [9])
Cc1c2cnc3nc(N)nc(O)c3c2c(C)n1C	> 10 µM	95 µM	> 95 µM	> 95 µM	–	–	–	–	–
Nc1nc(O)c2c(n1)NCC1CN(c3ccc(C(=O)NC(CCC(=O)O)C(=O)O)cc3)CC21 (stereo not drawn)	–	–	–	–	34%	> 40 µM	> 20 µM	5 µM	> 40 µM
Nc1nc(O)c2c(ncc3cn(-c4ccc(C(=O)NC(CCC(=O)O)C(=O)O)cc4)cc32)n1 (stereo not drawn)	42 µM	> 100 µM	–	–	23%	–	–	–	> 80 µM
